Values after ≈ are worked out from the molar mass of the structure shown.
Columns and labels:
[1] = test system: M. tuberculosis H37Rv versus NIH 3T3; experiment: Selectivity index; parameters: species or system Mycobacterium tuberculosis; conditions: IC50 NIH 3T3 / MIC M. tuberculosis H37Rv
In short: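 SI = IC50/MIC. MIC against M. tuberculosis H37Rv came from broth microdilution microplate alamar blue assay (MABA), with compounds tested at 100-1.56 μg/ml. […] IC50 was derived by nonlinear regression of % inhibition against log10 concentration.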

Bacillus lentus = experiment: Zone of inhibition, disk diffusion; format: cell-based
[2] = test system: M. tuberculosis H37Rv (MTB); experiment: Microplate alamar blue assay; format: cell-based, Mycobacterium tuberculosis; conditions: MABA, screened at 100-1.56 μg/ml; - indicates no inhibition
Rhodospirillum rubrum = experiment: MIC, two-fold serial dilution; format: cell-based; conditions: 24 h, read-out: R. ruberum MIC× 10^−3
Vibrio cholerae = experiment: MIC, two-fold serial dilution; format: cell-based; conditions: 24 h, read-out: V. cholerae MIC× 10^−3
Candida albicans = experiment: MIC, two-fold serial dilution; format: cell-based; conditions: read-out: C. albicans MIC× 10^−3
In short: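 Fungal MIC determined by two-fold serial dilution, with clotrimazole as reference standard. Growth was scored visually after 72-96 h incubation. MIC was taken as the lowest concentration with no visible growth.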

Coryne bacterium = experiment: Zone of inhibition, disk diffusion; format: cell-based
Escherichia coli = experiment: Zone of inhibition, disk diffusion; format: cell-based; conditions: E. coli, 100 μg/disk

O=C1NN=C(N=Cc2ccccc2O)C1=NNn1c(-c2ccccc2)nc2ccccc2c1=O [QSP2, 3-{2-[-3-[-[(2-hydroxyphenyl)methylidene]amino]-5-oxo-4,5-dihydro-1H-pyrazol-4-ylidene]hydrazin-1-yl}-2-phenyl-3,4-dihydroquinazolin-4-one]
Selective Index (SI) (SI=IC50/MIC) [1]: 16.32

CC1=NN(CNc2ccc(O)cc2)C(=O)C1=NNn1c(-c2ccccc2)nc2ccccc2c1=O [QP3, 3-{2-[-1-{[(4-hydroxyphenyl)amino]methyl}-3-methyl-5-oxo-4,5-dihydro-1H-pyrazol-4-ylidene] hydrazin-1-yl}-2-phenyl-3,4-dihydroquinazolin-4-one]
Selective Index (SI) (SI=IC50/MIC) [1]: 01.16

CC1=NN(CNC(=O)c2ccccc2)C(=O)C1=NNn1c(-c2ccccc2)nc2ccccc2c1=O [QP11, N-{[-3-methyl-5-oxo-4-[2-(4-oxo-2-phenyl-3,4-dihydroquinazolin-3-yl)hydrazin-1-ylidene]-4,5-dihydro-1H-pyrazol-1-yl]methyl}benzamide]
B. lentus % of I (Bacillus lentus): 95% | TB Activity MIC×10^-3 (MTB37RV) [2]: 06.49 ×10^-3 μM/ml

O=C1NN=C(N=Cc2ccc(O)c(O)c2)C1=NNn1c(-c2ccccc2)nc2ccccc2c1=O [QSP4, 3-{2-[-3-[-[(3,4-dihydroxyphenyl)methylidene]amino]-5-oxo-4,5-dihydro-1H-pyrazol-4-ylidene] hydrazin-1-yl}-2-phenyl-3,4-dihydroquinazolin-4-one]
MIC (Rhodospirillum rubrum): 26.7 µM (≈ 12.5 µg/mL) | MIC (Vibrio cholerae): 26.7 µM (≈ 12.5 µg/mL) | MIC (Candida albicans): 26.7 µM (≈ 12.5 µg/mL)

O=C1NN=C(N=Cc2ccc(O)cc2O)C1=NNn1c(-c2ccccc2)nc2ccccc2c1=O [QSP3, 3-{2-[-3-[-[(2,4-dihydroxyphenyl)methylidene]amino]-5-oxo-4,5-dihydro-1H-pyrazol-4-ylidene] hydrazin-1-yl}-2-phenyl-3,4-dihydroquinazolin-4-one]
Selective Index (SI) (SI=IC50/MIC) [1]: 08.35

CC1=NN(CNc2ccc(C(=O)O)cc2)C(=O)C1=NNn1c(-c2ccccc2)nc2ccccc2c1=O [QP6, 4-({[-3-methyl-5-oxo-4-[2-(4-oxo-2-phenyl-3,4-dihydroquinazolin-3-yl)hydrazin-1-ylidene]-4,5-dihydro-1H-pyrazol-1-yl]methyl}amino)benzoic acid]
C. bacterium % of I (Coryne bacterium): 90% | antibacterial activity relative to standard drug ciprofloxacin (Escherichia coli): 1.5 times

O=C1NN=C(N=Cc2ccccc2)C1=NNn1c(-c2ccccc2)nc2ccccc2c1=O [QSP1, 3-{2-[-5-oxo-3-[-(phenylmethylidene)amino]-4,5-dihydro-1H-pyrazol-4-ylidene]hydrazin-1-yl}-2-phenyl-3,4-dihydroquinazolin-4-one]
Selective Index (SI) (SI=IC50/MIC) [1]: 10.92

O=C(O)c1cn(C2CC2)c2cc(N3CCNCC3)c(F)cc2c1=O [CFN, ciprofloxacin]
TB Activity MIC×10^-3 (MTB37RV) [2]: 09.40 ×10^-3 μM/ml

CC[C@@H](CO)NCCN[C@@H](CC)CO [Ethambutol, ethambutol]
TB Activity MIC×10^-3 (MTB37RV) [2]: 07.60 ×10^-3 μM/ml

CC(=O)NCN1N=C(C)C(=NNn2c(-c3ccccc3)nc3ccccc3c2=O)C1=O [QP9, N-{[-3-methyl-5-oxo-4-[2-(4-oxo-2-phenyl-3,4-dihydroquinazolin-3-yl)hydrazin-1-ylidene]-4,5-dihydro-1H-pyrazol-1-yl]methyl}acetamide]
B. lentus % of I (Bacillus lentus): 95% | Selective Index (SI) (SI=IC50/MIC) [1]: 18.16

CC1=NN(CNc2ccc(Cl)cc2)C(=O)C1=NNn1c(-c2ccccc2)nc2ccccc2c1=O [QP4, 3-{2-[-1-{[(4-chlorophenyl)amino]methyl}-3-methyl-5-oxo-4,5-dihydro-1H-pyrazol-4-ylidene] hydrazin-1-yl}-2-phenyl-3,4-dihydroquinazolin-4-one]
C. bacterium % of I (Coryne bacterium): 90%
